Assays:
[1] = biological target: T1, Bromodomain-containing protein 4 (Homo sapiens, UniProt O60885); experiment: Inhibition of BRD4 BD2 (unknown origin) measured by TR-FRET assay
[2] = biological target: T1, Bromodomain-containing protein 4; experiment: Inhibition of BRD4 BD1 (unknown origin) measured by TR-FRET assay
C-C motif chemokine 2 = C-C motif chemokine 2 (Homo sapiens, UniProt P13500); experiment: Inhibition of MCP-1 in LPS-stimulated human whole blood incubate for 24 hrs by immuno assay; assay type: tissue-based
Chain of C-C motif chemokine 2 (P13500 whole entry): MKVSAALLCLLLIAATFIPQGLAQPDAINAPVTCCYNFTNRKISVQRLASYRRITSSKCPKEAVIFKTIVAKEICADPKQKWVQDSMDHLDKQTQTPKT

[3] = Lipophilicity, logD of compound at pH 7.4 by Chromatography; assay type: physicochemical; conditions: buffer
[4] = Artificial membrane permeability of the compound; assay type: ADME; conditions: PAMPA; read-out: permeability
[5] = Solubility of the compound at pH 6.5 in fast state simulated intestinal fluid incubated for 16 hrs by HPLC analysis; assay type: physicochemical; conditions: fasted state simulated intestinal fluid
[6] = Intrinsic clearance in rat hepatocytes after 60 mins by LC-MS/MS analysis; assay type: ADME, cell-based, Hepatocyte; conditions: 1 h
[7] = Intrinsic clearance in dog hepatocytes incubated upto 45 mins by LC-MS/MS analysis; assay type: ADME, cell-based, Canis lupus familiaris, Hepatocyte; conditions: 0.75 h
[8] = Intrinsic clearance in human hepatocytes measured after 120 mins by LC-MS/MS analysis; assay type: ADME, cell-based, Hepatocyte; conditions: 2 h
[9] = Clearance in Wistar Han rat blood at 3.1 mg/kg, po or 1 mg/kg, iv measured upto 24 hrs by LC-MS/MS analysis; assay type: ADME, organism-based; conditions: whole blood
Method in brief: (§1)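 Male Wistar Han rats and beagle dogs were dosed iv as a 1 h infusion in DMSO with 10% (w/v) Kleptose HPB in saline (2%:98% or 5%:95% v/v). Oral doses were given in 1% (w/v) methylcellulose (400 cps) aqueous suspension. Oral values are means of n = 3 and iv values n = 1 unless otherwise noted.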

[10] = Unbound clearance in Wistar Han rat blood at 3.1 mg/kg, po or 1 mg/kg, iv measured upto 24 hrs by LC-MS/MS analysis; assay type: ADME, organism-based; conditions: in vivo; method in brief: as §1
[11] = Volume of distribution at steady state in Wistar Han rat at 3.1 mg/kg, po or 1 mg/kg, iv measured upto 24 hrs by LC-MS/MS analysis; assay type: ADME, organism-based; conditions: in vivo, read-out: Vdss; method in brief: as §1
[12] = Unbound volume of distribution at steady state in Wistar Han rat at 3.1 mg/kg, po or 1 mg/kg, iv measured upto 24 hrs by LC-MS/MS analysis; assay type: ADME, organism-based; conditions: in vivo; method in brief: as §1
[13] = Half-life in Wistar Han rat at 3.1 mg/kg, po or 1 mg/kg, iv measured upto 24 hrs by LC-MS/MS analysis; assay type: ADME, organism-based; conditions: in vivo; method in brief: as §1
[14] = Oral bioavailability in Wistar Han rat at 3.1 mg/kg measured upto 24 hrs by LC-MS/MS analysis; assay type: ADME, organism-based; conditions: in vivo; method in brief: as §1
[15] = Unbound fraction in Wistar Han rat at 3.1 mg/kg, po or 1 mg/kg, iv measured upto 24 hrs by LC-MS/MS analysis; assay type: ADME, organism-based; conditions: in vivo
[16] = Clearance in Beagle dog blood at 1.5 mg/kg, po or 0.4 mg/kg, iv measured upto 24 hrs by LC-MS/MS analysis; assay type: ADME, organism-based, Canis lupus familiaris; conditions: whole blood; method in brief: as §1
[17] = Unbound clearance in Beagle dog blood at 1.5 mg/kg, po or 0.4 mg/kg, iv measured upto 24 hrs by LC-MS/MS analysis; assay type: ADME, organism-based, Canis lupus familiaris; conditions: in vivo; method in brief: as §1
[18] = Volume of distribution at steady state in Beagle dog at 1.5 mg/kg, po or 0.4 mg/kg, iv measured upto 24 hrs by LC-MS/MS analysis; assay type: ADME, organism-based, Canis lupus familiaris; conditions: in vivo, read-out: Vdss; method in brief: as §1
[19] = Unbound volume of distribution at steady state in Beagle dog at 1.5 mg/kg, po or 0.4 mg/kg, iv measured upto 24 hrs by LC-MS/MS analysis; assay type: ADME, organism-based, Canis lupus familiaris; conditions: in vivo; method in brief: as §1
[20] = Half-life in Beagle dog at 1.5 mg/kg, po or 0.4 mg/kg, iv measured upto 24 hrs by LC-MS/MS analysis; assay type: ADME, organism-based, Canis lupus familiaris; conditions: in vivo; method in brief: as §1
[21] = Oral bioavailability in Beagle dog at 1.5 mg/kg measured upto 24 hrs by LC-MS/MS analysis; assay type: ADME, organism-based, Canis lupus familiaris; conditions: in vivo; method in brief: as §1
[22] = Unbound fraction in Beagle dog at 1.5 mg/kg, po or 0.4 mg/kg, iv measured upto 24 hrs by LC-MS/MS analysis; assay type: ADME, organism-based, Canis lupus familiaris; conditions: in vivo
Cytochrome P450 3A4 = Cytochrome P450 3A4 (Homo sapiens, UniProt P08684); experiment: Inhibition of CYP3A4 (unknown origin); assay type: ADME
Chain of Cytochrome P450 3A4 (P08684 whole entry): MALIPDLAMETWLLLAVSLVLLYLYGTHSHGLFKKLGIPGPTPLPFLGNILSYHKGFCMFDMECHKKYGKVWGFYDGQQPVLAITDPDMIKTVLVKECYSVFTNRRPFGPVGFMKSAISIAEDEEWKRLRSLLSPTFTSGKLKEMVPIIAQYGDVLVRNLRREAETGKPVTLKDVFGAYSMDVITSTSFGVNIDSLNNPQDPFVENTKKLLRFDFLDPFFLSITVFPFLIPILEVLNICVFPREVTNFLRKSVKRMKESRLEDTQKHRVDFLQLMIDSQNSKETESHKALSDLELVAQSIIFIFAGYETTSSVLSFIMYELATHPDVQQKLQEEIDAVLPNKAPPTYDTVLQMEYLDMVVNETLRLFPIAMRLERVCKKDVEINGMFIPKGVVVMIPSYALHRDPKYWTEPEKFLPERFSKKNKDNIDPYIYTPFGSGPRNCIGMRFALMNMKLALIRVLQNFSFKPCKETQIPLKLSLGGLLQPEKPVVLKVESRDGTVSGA

[23] = biological target: Voltage-gated inwardly rectifying potassium channel KCNH2 (Homo sapiens, UniProt Q12809); experiment: Inhibition of hERG; assay type: toxicity
Chain of Voltage-gated inwardly rectifying potassium channel KCNH2 (Q12809 whole entry): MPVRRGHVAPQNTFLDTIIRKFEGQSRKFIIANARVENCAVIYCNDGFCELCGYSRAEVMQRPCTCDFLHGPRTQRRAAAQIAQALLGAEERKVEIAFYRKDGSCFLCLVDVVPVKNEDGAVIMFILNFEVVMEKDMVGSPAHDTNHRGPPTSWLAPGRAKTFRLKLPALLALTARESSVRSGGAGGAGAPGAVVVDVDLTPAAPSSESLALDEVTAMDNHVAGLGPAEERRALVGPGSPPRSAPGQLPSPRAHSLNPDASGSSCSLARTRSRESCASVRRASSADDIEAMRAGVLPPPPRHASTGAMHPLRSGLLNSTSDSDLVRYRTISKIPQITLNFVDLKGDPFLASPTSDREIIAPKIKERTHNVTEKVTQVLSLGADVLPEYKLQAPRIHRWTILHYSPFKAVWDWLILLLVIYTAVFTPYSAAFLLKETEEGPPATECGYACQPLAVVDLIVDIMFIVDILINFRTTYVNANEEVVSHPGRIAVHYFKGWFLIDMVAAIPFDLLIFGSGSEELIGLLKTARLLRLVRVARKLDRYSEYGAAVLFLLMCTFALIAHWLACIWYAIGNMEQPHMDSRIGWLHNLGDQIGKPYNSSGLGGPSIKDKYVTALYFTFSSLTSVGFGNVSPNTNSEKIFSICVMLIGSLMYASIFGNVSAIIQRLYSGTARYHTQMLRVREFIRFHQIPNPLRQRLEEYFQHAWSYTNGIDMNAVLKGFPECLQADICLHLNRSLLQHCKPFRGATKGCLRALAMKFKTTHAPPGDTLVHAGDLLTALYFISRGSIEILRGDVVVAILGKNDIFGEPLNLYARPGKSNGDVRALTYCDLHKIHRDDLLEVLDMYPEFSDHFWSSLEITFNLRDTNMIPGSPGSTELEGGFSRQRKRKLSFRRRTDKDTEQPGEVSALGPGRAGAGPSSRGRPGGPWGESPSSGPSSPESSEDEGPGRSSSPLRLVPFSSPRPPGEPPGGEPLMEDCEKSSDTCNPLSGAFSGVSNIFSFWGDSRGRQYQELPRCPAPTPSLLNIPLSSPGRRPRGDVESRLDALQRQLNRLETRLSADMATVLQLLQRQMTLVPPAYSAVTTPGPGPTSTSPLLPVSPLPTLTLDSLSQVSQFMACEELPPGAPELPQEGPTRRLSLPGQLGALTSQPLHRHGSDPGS

[24] = Clearance in Wistar Han rat blood at 3 mg/kg, po or 1 mg/kg, iv measured upto 24 hrs by LC-MS/MS analysis; assay type: ADME, organism-based; conditions: whole blood; method in brief: as §1
[25] = Unbound clearance in Wistar Han rat blood at 3 mg/kg, po or 1 mg/kg, iv measured upto 24 hrs by LC-MS/MS analysis; assay type: ADME, organism-based; conditions: in vivo; method in brief: as §1
[26] = Volume of distribution at steady state in Wistar Han rat at 3 mg/kg, po or 1 mg/kg, iv measured upto 24 hrs by LC-MS/MS analysis; assay type: ADME, organism-based; conditions: in vivo, read-out: Vdss; method in brief: as §1
[27] = Unbound volume of distribution at steady state in Wistar Han rat at 3 mg/kg, po or 1 mg/kg, iv measured upto 24 hrs by LC-MS/MS analysis; assay type: ADME, organism-based; conditions: in vivo; method in brief: as §1
[28] = Half-life in Wistar Han rat at 3 mg/kg, po or 1 mg/kg, iv measured upto 24 hrs by LC-MS/MS analysis; assay type: ADME, organism-based; conditions: in vivo; method in brief: as §1
[29] = Oral bioavailability in Wistar Han rat at 3 mg/kg measured upto 24 hrs by LC-MS/MS analysis; assay type: ADME, organism-based; conditions: in vivo; method in brief: as §1
[30] = Clearance in Beagle dog blood at 1.5 mg/kg, po or 0.5 mg/kg, iv measured upto 24 hrs by LC-MS/MS analysis; assay type: ADME, organism-based, Canis lupus familiaris; conditions: whole blood; method in brief: as §1
[31] = Unbound clearance in Beagle dog blood at 1.5 mg/kg, po or 0.5 mg/kg, iv measured upto 24 hrs by LC-MS/MS analysis; assay type: ADME, organism-based, Canis lupus familiaris; conditions: in vivo; method in brief: as §1
[32] = Volume of distribution at steady state in Beagle dog at 1.5 mg/kg, po or 0.5 mg/kg, iv measured upto 24 hrs by LC-MS/MS analysis; assay type: ADME, organism-based, Canis lupus familiaris; conditions: in vivo, read-out: Vdss; method in brief: as §1
[33] = Unbound volume of distribution at steady state in Beagle dog at 1.5 mg/kg, po or 0.5 mg/kg, iv measured upto 24 hrs by LC-MS/MS analysis; assay type: ADME, organism-based, Canis lupus familiaris; conditions: in vivo; method in brief: as §1
[34] = Half-life in Beagle dog at 1.5 mg/kg, po or 0.5 mg/kg, iv measured upto 24 hrs by LC-MS/MS analysis; assay type: ADME, organism-based, Canis lupus familiaris; conditions: in vivo; method in brief: as §1
[35] = Stability of compound in simulated gastric fluid assessed as half-life at pH 6 to 10 in presence of hydrogen peroxide; assay type: ADME
Method in brief: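 The compound was held at 40 °C in pH 10 medium, pH 6 medium and simulated gastric fluid, each with and without hydrogen peroxide as oxidant, and degradation was monitored.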

[36] = biological target: T2, Transcription intermediary factor 1-alpha (Homo sapiens, UniProt O15164); experiment: Binding affinity to human TRIM24 bromodomain by BROMOscan method
T2 sequence (O15164 whole entry): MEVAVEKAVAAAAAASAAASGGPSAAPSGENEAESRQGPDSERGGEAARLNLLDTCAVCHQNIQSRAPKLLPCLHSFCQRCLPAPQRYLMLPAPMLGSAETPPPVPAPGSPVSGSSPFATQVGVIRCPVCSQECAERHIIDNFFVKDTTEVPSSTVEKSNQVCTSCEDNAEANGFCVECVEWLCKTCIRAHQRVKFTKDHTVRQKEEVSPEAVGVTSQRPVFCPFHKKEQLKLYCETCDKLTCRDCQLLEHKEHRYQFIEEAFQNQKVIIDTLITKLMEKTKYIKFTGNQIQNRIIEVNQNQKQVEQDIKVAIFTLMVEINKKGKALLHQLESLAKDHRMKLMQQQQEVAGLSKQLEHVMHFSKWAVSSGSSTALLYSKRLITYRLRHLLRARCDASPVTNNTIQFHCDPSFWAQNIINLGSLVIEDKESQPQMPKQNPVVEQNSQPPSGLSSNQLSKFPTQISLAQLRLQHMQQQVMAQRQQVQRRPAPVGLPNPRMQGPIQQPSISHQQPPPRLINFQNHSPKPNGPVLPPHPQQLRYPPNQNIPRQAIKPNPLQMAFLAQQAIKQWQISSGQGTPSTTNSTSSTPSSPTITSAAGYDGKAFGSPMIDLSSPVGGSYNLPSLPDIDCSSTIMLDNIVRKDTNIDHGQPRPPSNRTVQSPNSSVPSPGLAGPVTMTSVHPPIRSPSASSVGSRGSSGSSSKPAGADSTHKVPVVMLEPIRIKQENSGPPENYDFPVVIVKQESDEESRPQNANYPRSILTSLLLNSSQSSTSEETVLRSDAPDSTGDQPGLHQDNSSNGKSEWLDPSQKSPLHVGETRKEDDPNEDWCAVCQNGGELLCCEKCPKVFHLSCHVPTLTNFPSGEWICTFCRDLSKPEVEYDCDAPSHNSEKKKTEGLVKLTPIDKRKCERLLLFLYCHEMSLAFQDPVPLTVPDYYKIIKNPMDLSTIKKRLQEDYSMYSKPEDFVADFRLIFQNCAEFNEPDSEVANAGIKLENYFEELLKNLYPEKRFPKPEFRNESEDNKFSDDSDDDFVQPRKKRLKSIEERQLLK

[37] = Unbound fraction in Wistar Han rat at 3 mg/kg, po or 1 mg/kg, iv measured upto 24 hrs by LC-MS/MS analysis; assay type: ADME, organism-based; conditions: in vivo
[38] = Unbound fraction in Beagle dog at 1.5 mg/kg, po or 0.5 mg/kg, iv measured upto 24 hrs by LC-MS/MS analysis; assay type: ADME, organism-based, Canis lupus familiaris; conditions: in vivo

C[C@H]1C(=O)N(C)C=C(c2cnn(C)c2)c2cc([C@H](O)CO)ccc21
IC50 [1]: 31.6 nM | IC50 [2]: 31.6 nM | IC50 (C-C motif chemokine 2): 39.8 nM | chromatographic logD [3]: 1.3 | Papp [4]: 3.1 ×10⁻⁶ cm/s | solubility at 16 h [5]: > 1000 µg/mL | CLH [6]: < 0.8 mL/min/g | CLH [7]: 1.12 mL/min/g | CLH [8]: < 0.45 mL/min/g | clearance [9]: 19 mL/min/kg | CL free [10]: 31 mL/min/kg | Vd [11]: 1.1 L/kg | Vduss [12]: 1.8 L/kg | half-life [13]: 58.2 min | bioavailability [14]: 66% | Fu [15]: 0.61 | clearance [16]: 45 mL/min/kg | CL free [17]: 87 mL/min/kg | Vd [18]: 1.7 L/kg | Vduss [19]: 3.3 L/kg | half-life [20]: 30 min | bioavailability [21]: 39% | Fu [22]: 0.52

C[C@H]1C(=O)N(C)C=C(c2cnn(C)c2)c2cc([C@@H](O)CO)ccc21
IC50 [1]: 63.1 nM | IC50 [2]: 31.6 nM | IC50 (C-C motif chemokine 2): 39.8 nM | chromatographic logD [3]: 1.3 | IC50 (Cytochrome P450 3A4): > 39.8 µM | IC50 [23]: > 50.1 µM | Papp [4]: 3.1 ×10⁻⁶ cm/s | solubility at 16 h [5]: > 1000 µg/mL | CLH [6]: < 0.8 mL/min/g | CLH [7]: < 0.65 mL/min/g | CLH [8]: < 0.45 mL/min/g | clearance [24]: 26 mL/min/kg | CL free [25]: 38 mL/min/kg | Vd [26]: 1.3 L/kg | Vduss [27]: 1.9 L/kg | half-life [28]: 44.4 min | bioavailability [29]: 67% | bioavailability [21]: 79% | clearance [30]: 28 mL/min/kg | CL free [31]: 60 mL/min/kg | Vd [32]: 2.7 L/kg | Vduss [33]: 5.7 L/kg | half-life [34]: 84 min | half-life [35]: > 41.7 days | Kd [36]: 1260 nM | Fu [37]: 0.68 | Fu [38]: 0.47
